The chains are these.
B1: tRNA (parent)
chain: GUUCCGUUGGCGUAAUGGUAACGCGUCUCCCUCCUAAGGAGAAGACUGCGGGUUCGAGUCCCGUACGGAACG

Variants at the floor of the assay were thinned out.

The variants in the data set derive from B1. The data set can be described thus: yeast fitness relative to wild type (ratio to wild type); higher = fitter; tRNA-Arg(CCU), competitive growth, 37 C, YPD. In short, it runs like this: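 Variants of the tRNA-Arg(CCU) gene, chemically synthesised with a 3% per-site mutation rate at 69 sites, were placed at the native genomic locus in Saccharomyces cerevisiae. The pooled strains were competed in YPD at 37°C for 24 hours in six parallel replicates. Gene amplicons from the start population and from each end population were read by 100-nucleotide paired-end sequencing. Darwinian fitness relative to wild type came from changes in genotype frequencies; genotypes needed ≥ 100 starting reads, and estimates < 0.5 were set to 0.5.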
Take C61G C66U: the yeast fitness turned out to be 0.635.
U28G C46G C49U C61A: the yeast fitness is not above 0.5.
As to U8C G51A C62A, the yeast fitness is not above 0.5.
In the case of U3C C4U C60A C66G it was not above 0.5; in that of A36C C46U, 0.577; in that of G10A A15C C49A C61U C62G, not above 0.5.
In the case of U8A A20C C62A, the yeast fitness is not above 0.5.
Take C30U C66G A70G: the yeast fitness is not above 0.5.
Regarding U28C C33G G38A U54C U64G, the yeast fitness is not above 0.5.
Under C31U C60U U64C stands 0.695; under A20C A42U A65U, 0.553; under C27U C30A C46G, 0.698.
For the variant A43U G52A, the yeast fitness was found to be 0.663.
Under U7A A37U G50A U53C C62A A69U stands not above 0.5.
Regarding G18A A20G A69U, the yeast fitness is 0.542.
For C4U A14C C55U G58C, the yeast fitness came out at 0.595.
With U54C C60G, the yeast fitness is 0.539.
As to C31A G38A C46U A69U, the yeast fitness is not above 0.5.
In the case of G9C C29U A36U A65G G67A, the yeast fitness is not above 0.5.
As for A21U C22G C55A G56C G67C, the yeast fitness was not above 0.5.
In the case of U2C A14G G18A U32A U59A, the yeast fitness was not above 0.5.
For A15U U26A C29G G50A C61G G63C, the yeast fitness was found to be 0.57.
As to U28A A37C C61G, the yeast fitness is not above 0.5.
In the case of U13C G18C G52C G56A, the yeast fitness was not above 0.5.
Under U8A G10A G67U stands not above 0.5.
On to G9A C11G C55G G63C G67C, for which the yeast fitness was determined as 0.578.
As to C30A A45G U53A, the yeast fitness was determined as 1.1.
With U19A C24U G38A U54C, the yeast fitness was not above 0.5.
On to U8G C24A C30G A40G, for which the yeast fitness was 0.559.
On to U7G A14C C30G C66U, for which the yeast fitness was not above 0.5.
Consider C4U A21C G44A, for which the yeast fitness was not above 0.5.
Turning to C11U G50A C66A, the yeast fitness is not above 0.5.
Turning to C30U A57C G63C, the yeast fitness was not above 0.5.
As to C61G A70G, the yeast fitness was determined as 0.685.
For the variant A15G C34G A37U C49G, the yeast fitness is not above 0.5.
Take G12A U32C A43C A65U: the yeast fitness is not above 0.5.
In the case of C33U A42C G68U, the yeast fitness was 0.538.
In the case of A15C A21G, the yeast fitness amounted to 0.58.
As for G17A C33U, the yeast fitness is 0.607.
C11G U32A C46U: the yeast fitness amounted to 0.598.
Regarding U7A G12C A57C, the yeast fitness is not above 0.5.
Turning to G12C A14G G25A G41C G67A, the yeast fitness was not above 0.5.
In the case of G58A G68A, the yeast fitness amounted to 0.899.
Regarding A14G U19A A20G A40U C61G, the yeast fitness turned out to be 0.515.
Regarding A45C U53C, the yeast fitness turned out to be 0.823.
C22A A69C A70G: the yeast fitness was found to be 0.638.
For C31U C49G, the yeast fitness came to 0.914.
With G6C A20C, the yeast fitness amounted to 0.773.
On to C22G G50C C55G, for which the yeast fitness is not above 0.5.
With C22G C34A C66A, the yeast fitness is 0.703.
Under C24G U53G stands not above 0.5; under U16A G39A G48A G63A A65C, not above 0.5; under C11A U26G, 0.599.
Under C5U A21U C31U G52A A69G stands not above 0.5.
On to A15U A21C G23C C55A, for which the yeast fitness was not above 0.5.
On to C5A A21C U54G C60U, for which the yeast fitness was not above 0.5.
Take A20C C29U: the yeast fitness turned out to be 0.715.
Turning to G6U G18C C49G, the yeast fitness was not above 0.5.
Under A21C C24A C49U stands not above 0.5.
In the case of U19G A20U U26A G38C A45G C46G G50A G56C, the yeast fitness was not above 0.5.
Take U13C C24G U26A C55G C66A: the yeast fitness was found to be 0.561.
Take A21U A57U C60A G68C: the yeast fitness is not above 0.5.
In the case of A20U A65C it was 0.823.
Regarding C34A A40G, the yeast fitness amounted to 0.609.
On to A20G A57C C62U, for which the yeast fitness is not above 0.5.
U3C C29G C30G C49A G56C C61U: the yeast fitness is 0.789.
Consider C29A C55U G63C, for which the yeast fitness was not above 0.5.
As to G17C A42C C61A, the yeast fitness is not above 0.5.
In the case of G10C A45U, the yeast fitness was 0.778.
On to U35A A65G, for which the yeast fitness was found to be 0.751.
For C24A C33A, the yeast fitness came to 0.587.
U13C A36C C66U: the yeast fitness was not above 0.5.
For the variant U8A G50C G56A, the yeast fitness was not above 0.5.
For the variant C30U C60G, the yeast fitness was 0.661.
In the case of U3A C31G A40U G41U it was not above 0.5; in that of A15G C49G, 0.782; in that of C5U A14G U26C, 0.662.
Turning to C27G A37C A42G G48C U59C, the yeast fitness came to 0.533.
C22G C27U A70U: the yeast fitness worked out at 0.678.
With G12A G48A, the yeast fitness stood at 0.819.
As to G12C C62U A69U, the yeast fitness was 0.651.
With G41C U59A, the yeast fitness amounted to 0.801.
On to C5A A20U C31G C61U C66U, for which the yeast fitness was not above 0.5.
In the case of C11U C33U A43G, the yeast fitness worked out at 0.595.
Take U3A U7G C29G C49U: the yeast fitness is not above 0.5.
In the case of A37C A40G G52C U59C A65U, the yeast fitness is not above 0.5.
Under C5G C30U G50C stands not above 0.5; under C24U C49U G56C, 0.542; under U2C C24A, 0.574.
Regarding G38A C61A A65U, the yeast fitness was not above 0.5.
For C5G C11G C27G G48A, the yeast fitness was determined as 0.524.
Take U2G C29G A43C: the yeast fitness stood at 0.548.
For A43G A65C, the yeast fitness is 0.79.
Regarding A36G G39C C49U U54G, the yeast fitness worked out at 0.58.
In the case of G9C C24U U26G G68U it was not above 0.5; in that of C4U C30U C31G, 0.583; in that of C30A C31U A45C, 0.663.
Take A15U G25A C27A C33U: the yeast fitness amounted to 0.512.
For the variant C46A U47G C49A G52A G58C U64G A65G, the yeast fitness was not above 0.5.
Regarding U3C C27U C62U, the yeast fitness came to 0.617.
Under C4U A15U A42C A57U stands not above 0.5; under U53G A57G, 0.584; under U8C C22A, 0.932.
Turning to G10C C61A A69G, the yeast fitness is not above 0.5.
C4G A14C G48C: the yeast fitness was determined as 0.579.
On to C11G U13G G23C C34U U59C C66U, for which the yeast fitness was not above 0.5.
Take U47G A65C: the yeast fitness was 0.672.
As for U2G C4A C22U U28G A42U G68U, the yeast fitness was not above 0.5.
On to A43C G68C, for which the yeast fitness was found to be 0.72.
Under G25A A57G stands 1.08.
U13C U54A C60U: the yeast fitness was not above 0.5.
With G41C A42U, the yeast fitness was found to be 0.79.
In the case of U2C U13C G38A, the yeast fitness was found to be 0.596.
For the variant C33G U53A C60U, the yeast fitness came to 0.637.
In the case of A37C C46G C49G it was 0.568; in that of C11U C29U G67A, 0.57.
In the case of C11G U26C A45C A57C U59G, the yeast fitness was not above 0.5.
Under C24A U32A G50C stands not above 0.5.
For the variant U28G C34A U35C, the yeast fitness was not above 0.5.
With C22U G56C, the yeast fitness came out at 0.608.
As for A45U C62U G63C, the yeast fitness is not above 0.5.
As for C5G A20C C27G G67U, the yeast fitness was not above 0.5.
In the case of A20C C34G A43C G56A C61U A65G, the yeast fitness is not above 0.5.
As for G63C, the yeast fitness is 0.812.
Under C11U A65U G67C stands not above 0.5; under C4A G18C C46G, 0.503; under C5G C11A A15G G18A C30G, 0.587.
Under A14G A21C U35A A43G stands not above 0.5; under A15U C27U G48C A70U, 0.549.
With G10A G51A C66U, the yeast fitness is not above 0.5.
Take C4A C11A U47G: the yeast fitness was not above 0.5.
As to U13C C31U G50C, the yeast fitness was not above 0.5.
On to A21G G23A C27G A37U G44A C49U G63C, for which the yeast fitness was not above 0.5.
Take G18C C30U C31G G50A: the yeast fitness is not above 0.5.
For G25C C31G C61G C66G, the yeast fitness came to 0.674.
Take U26C U32C A37G C66U A69C: the yeast fitness is not above 0.5.
Turning to C30A A65U A69C, the yeast fitness turned out to be 0.692.
For C4G A14G G52A, the yeast fitness was not above 0.5.
U28A C34U A57G C66U: the yeast fitness is not above 0.5.
Consider C5G C30U A36U G51C, for which the yeast fitness is not above 0.5.
Take G25A G48A: the yeast fitness amounted to 0.981.
For A15C C55U A65G, the yeast fitness is not above 0.5.
Take U7A G50A C62U A69C: the yeast fitness is 0.614.
Under C4U C30U A57G G68A stands 0.525.
Under U3A C4G G6A U26G C66U stands not above 0.5; under U2A U16C C30A A43C, not above 0.5.
Regarding A43G G44A G56C C62U, the yeast fitness is not above 0.5.
Take C27A C61A: the yeast fitness amounted to 0.67.
As for U2C C27G U28A A43U C61A C62U A65U A69C, the yeast fitness is not above 0.5.
In the case of A15G A21G G52C C62A, the yeast fitness is 0.616.
Under C27U A40C G58A stands 0.626.
Turning to U7C A70U, the yeast fitness was determined as 0.692.
For the variant G17C A40G G41A G56C, the yeast fitness is not above 0.5.
In the case of A15G A20U C33A A36C A42U it was not above 0.5; in that of U3A C30U U59A A69C, not above 0.5; in that of G9C C30U C31G, 0.632.
Turning to C27U G56A, the yeast fitness was determined as 0.998.
As to U13G G44A A57U, the yeast fitness amounted to 0.617.
On to C27U C31A U35G C55G, for which the yeast fitness was not above 0.5.
For the variant G39A C62U A70U, the yeast fitness was 0.593.
In the case of A14C G17C G18A G23C A57C it was not above 0.5; in that of A21U C30U, 0.646.
C27U C30U C46U U54G: the yeast fitness is not above 0.5.
Under C5A G51A C61A stands not above 0.5; under C49U C60A C61A, 0.574; under A20U G67C, 0.732.
As to G10A A20C C29G, the yeast fitness was 0.597.

For the origin of these results see the RNAGym collection of RNA variant scans (doi:10.1126/science.aae0568).
